≈ marks a conversion by molar mass, not a printed value. Calls of active or inactive are those of the source.

This is an account of results in ChEMBL document CHEMBL3244142, “Antifungal properties of 2-bromo-3-fluorosuccinic acid esters and related compounds” (1977).

Assay [1] has as its system Aspergillus niger. Nature of the assay: Antifungal activity against Aspergillus niger ATCC 1004 at <100 ug/ml at pH 7 after 5 days in presence of 10% beef serum. Type of assay: functional, organism-based. Summed up:
(§1)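 Agar-dilution MIC in Sabouraud dextrose agar at pH 5.6 or 7.0, with or without 10% beef serum. Plates were incubated at 28 °C for 5 days. MIC is the lowest concentration (µg/mL) giving 100% inhibition. Steps were 1 µg/mL up to 10, 2 µg/mL from 10–20, and 10 µg/mL from 20–100; 100 µg/mL was the top level, and no inhibition there is scored as >100.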

The test system of assay [2] is Trichophyton mentagrophytes. Kind of assay: Antifungal activity against Trichophyton mentagrophytes ATCC 9129 at pH 7 after 5 days in absence of 10% beef serum. Type of assay: functional. The following applies: Trichophyton mentagrophytes, ATCC 9129, 120 h; read-out: MIC. Summed up:
as §1

Assay [3] deals with Trichophyton mentagrophytes. Kind of assay: Antifungal activity against Trichophyton mentagrophytes ATCC 9129 at pH 5.6 after 5 days in presence of 10% beef serum. The conditions noted are these: Trichophyton mentagrophytes, ATCC 9129, 120 h; read-out: MIC. Type of assay: functional. Summed up:
as §1

In assay [4] the test system is Mucor mucedo. Kind of assay: Antifungal activity against Mucor mucedo ATCC 7941 at pH 5.6 after 20 h in presence of 10% beef serum. The conditions noted are these: ATCC 7941, 20 h.
Assay [5] relates to Candida albicans. Kind of assay: Antifungal activity against Candida albicans ATCC 10231 at pH 5.6 after 20 h in absence of 10% beef serum. The conditions noted are these: ATCC 10231, 20 h.
Assay [6] deals with Trichophyton mentagrophytes. Kind of assay: Antifungal activity against Trichophyton mentagrophytes ATCC 9129 at pH 7 after 5 days in presence of 10% beef serum. Format: functional. The conditions noted are these: Trichophyton mentagrophytes, ATCC 9129, 120 h; read-out: MIC. The method, boiled down:
as §1

Assay [7] deals with Mucor mucedo. Nature of the assay: Antifungal activity against Mucor mucedo ATCC 7941 at pH 7 after 20 h in presence of 10% beef serum. The conditions noted are these: ATCC 7941, 20 h.
Assay [8] concerns Aspergillus niger. Nature of the assay: Antifungal activity against Aspergillus niger ATCC 1004 at <100 ug/ml at pH 5.6 after 5 days in absence of 10% beef serum. Type of assay: functional, organism-based. Summed up:
as §1

Assay [9] concerns Aspergillus niger. Kind of assay: Antifungal activity against Aspergillus niger ATCC 1004 at <100 ug/ml at pH 7 after 5 days in absence of 10% beef serum. Type of assay: functional, organism-based. Summed up:
as §1

Assay [10] deals with Aspergillus niger. Nature of the assay: Antifungal activity against Aspergillus niger ATCC 1004 at <100 ug/ml at pH 5.6 after 5 days in presence of 10% beef serum. Type of assay: functional, organism-based. Summed up: as §1
In assay [11] the test system is Candida albicans. Kind of assay: Antifungal activity against Candida albicans ATCC 10231 at pH 7 after 20 h in presence of 10% beef serum. The conditions noted are these: ATCC 10231, 20 h.
Assay [12] relates to Candida albicans. Kind of assay: Antifungal activity against Candida albicans ATCC 10231 at pH 7 after 20 h in absence of 10% beef serum. The following applies: ATCC 10231, 20 h.
In assay [13] the test system is Trichophyton mentagrophytes. Nature of the assay: Antifungal activity against Trichophyton mentagrophytes ATCC 9129 at pH 5.6 after 5 days in absence of 10% beef serum. The following applies: Trichophyton mentagrophytes, ATCC 9129, 120 h; read-out: MIC. Format: functional. Summed up:
as §1

Assay [14] relates to Candida albicans. Nature of the assay: Antifungal activity against Candida albicans ATCC 10231 at pH 5.6 after 20 h in presence of 10% beef serum. The conditions noted are these: ATCC 10231, 20 h.
Assay [15] concerns Mucor mucedo. Kind of assay: Antifungal activity against Mucor mucedo ATCC 7941 at pH 7 after 20 h in absence of 10% beef serum. The following applies: ATCC 7941, 20 h.
Assay [16] concerns Candida albicans. Nature of the assay: Antifungal activity against Candida albicans ATCC 10231 at <100 ug/ml at pH 5.6 after 20 h in absence of 10% beef serum.
Assay [17] has as its system Trichophyton mentagrophytes. Kind of assay: Antifungal activity against Trichophyton mentagrophytes ATCC 9129 at <100 ug/ml at pH 7 after 5 days in presence of 10% beef serum. Format: functional, organism-based. Summed up:
as §1

For assay [18], the system named is Candida albicans. Kind of assay: Antifungal activity against Candida albicans ATCC 10231 at <100 ug/ml at pH 5.6 after 20 h in presence of 10% beef serum.
The subject of assay [19] is Candida albicans. Nature of the assay: Antifungal activity against Candida albicans ATCC 10231 at <100 ug/ml at pH 7 after 20 h in presence of 10% beef serum.
In assay [20] the test system is Candida albicans. Kind of assay: Antifungal activity against Candida albicans ATCC 10231 at <100 ug/ml at pH 7 after 20 h in absence of 10% beef serum.
Assay [21] deals with Mucor mucedo. Kind of assay: Antifungal activity against Mucor mucedo ATCC 7941 at <100 ug/ml at pH 7 after 20 h in presence of 10% beef serum.
The test system of assay [22] is Mucor mucedo. Nature of the assay: Antifungal activity against Mucor mucedo ATCC 7941 at <100 ug/ml at pH 7 after 20 h in absence of 10% beef serum.
The subject of assay [23] is Mucor mucedo. Kind of assay: Antifungal activity against Mucor mucedo ATCC 7941 at <100 ug/ml at pH 5.6 after 20 h in presence of 10% beef serum.
The subject of assay [24] is Mucor mucedo. Kind of assay: Antifungal activity against Mucor mucedo ATCC 7941 at <100 ug/ml at pH 5.6 after 20 h in absence of 10% beef serum.

In general, MIC refers to the smallest concentration in the dilution series that meets the test's criterion for growth inhibition. As to `COC(=O)CC(F)C(Br)C(=O)OC` (stereo unspecified), the inhibition result with Aspergillus niger [1], in the assay with Aspergillus niger [8], in the assay on Aspergillus niger [9] and in the assay on Aspergillus niger [10] was “inactive” each time. Also, the MIC in [2] worked out at 16 µg/mL (≈ 62.2 µM); in assay [3], 18 µg/mL; in the assay on Mucor mucedo [4], 50 µg/mL; against Candida albicans [5] it was 90 µg/mL (≈ 350 µM); in assay [6] it was 40 µg/mL; in the assay on Mucor mucedo [7], 60 µg/mL. The minimal inhibitory concentration (MIC) in the assay on Candida albicans [11] turned out to be 90 µg/mL; against Candida albicans [12] it was 90 µg/mL (≈ 350 µM); in assay [13], 16 µg/mL (≈ 62.2 µM); with Candida albicans [14], 90 µg/mL; with Mucor mucedo [15], 40 µg/mL (≈ 156 µM).
For `COC(=O)C(Br)CF` (stereo unspecified), the inhibition entry (in the assay with Candida albicans [16]; in assay [17]; in the assay with Candida albicans [18]; in the assay on Aspergillus niger [1]; in the assay with Candida albicans [19]; in the assay with Aspergillus niger [8]) was “inactive” each time. Moreover, the inhibition entry in the assay with Aspergillus niger [9], in the assay with Candida albicans [20] and with Aspergillus niger [10] was “inactive” in each case. For the same molecule, the minimum inhibitory concentration (MIC) in assay [2] worked out at 100 µg/mL (≈ 541 µM); in assay [3], 100 µg/mL; in the assay with Mucor mucedo [4] it was 18 µg/mL; with Mucor mucedo [7], 30 µg/mL; in assay [13], 50 µg/mL (≈ 270 µM); in the assay with Mucor mucedo [15] it was 9 µg/mL (≈ 48.7 µM).
Consider `CCCCOC(=O)[C@@H](F)[C@@H](Br)C(=O)OCCCC` (relative stereo), for which the inhibition result in the assay on Aspergillus niger [1], in the assay on Aspergillus niger [8], in the assay with Aspergillus niger [9] and in the assay on Aspergillus niger [10] was “inactive” throughout. In addition, the MIC worked out at 4 µg/mL (≈ 12.2 µM) in assay [2]; 20 µg/mL in assay [3]; 30 µg/mL in the assay with Mucor mucedo [4]; 9 µg/mL (≈ 27.5 µM) with Candida albicans [5]; 30 µg/mL in [6]; 50 µg/mL in the assay on Mucor mucedo [7]. Further, the minimum inhibitory concentration (MIC) in the assay on Candida albicans [11] came to 50 µg/mL; with Candida albicans [12], 40 µg/mL (≈ 122 µM); in assay [13] it was 3 µg/mL (≈ 9.17 µM); in the assay with Candida albicans [14], 20 µg/mL; in the assay on Mucor mucedo [15], 20 µg/mL (≈ 61.1 µM).
Take `CCCCOC(=O)[C@H](F)[C@@H](Br)C(=O)OCCCC` (relative stereo): the inhibition entry with Mucor mucedo [21], in the assay with Aspergillus niger [1], with Aspergillus niger [8], in the assay on Aspergillus niger [9] and in the assay on Aspergillus niger [10] was “inactive” throughout. In addition, the MIC in assay [2] was 30 µg/mL (≈ 91.7 µM); in [3], 30 µg/mL; with Mucor mucedo [4] it was 80 µg/mL; with Candida albicans [5], 20 µg/mL (≈ 61.1 µM); in assay [6] it was 50 µg/mL; with Candida albicans [11], 90 µg/mL. Moreover, the MIC in the assay with Candida albicans [12] is 30 µg/mL (≈ 91.7 µM); in [13], less than 1 µg/mL; in the assay with Candida albicans [14], 80 µg/mL; in the assay with Mucor mucedo [15], 14 µg/mL (≈ 42.8 µM).
As for `CCCCOC(=O)/C=C/C(=O)OCCCC`, the inhibition result (in the assay with Candida albicans [16]; in assay [17]; with Mucor mucedo [22]; with Candida albicans [18]; in the assay on Mucor mucedo [21]; with Aspergillus niger [1]) was “inactive” each time. In addition, the inhibition entry with Candida albicans [19], in the assay on Mucor mucedo [23], in the assay on Aspergillus niger [8], in the assay with Aspergillus niger [9], with Candida albicans [20] and with Aspergillus niger [10] was “inactive” throughout. In addition, the inhibition entry with Mucor mucedo [24] is “inactive”. Also, the MIC in [2] is 30 µg/mL (≈ 131 µM); in assay [3] it was 60 µg/mL; in [13], 7 µg/mL (≈ 30.7 µM).
